Our source for the EC50 and Ki values is ChEMBL document CHEMBL1138590, “Discovery of novel dihydro-9,10-ethano-anthracene carboxamides as glucocorticoid receptor modulators” (Bioorg Med Chem Lett, 2009).

Bounds are passed on as bounds.

Assay [1] deals with T1, Glucocorticoid receptor (Homo sapiens, UniProt P04150).
T1 sequence (P04150 whole entry): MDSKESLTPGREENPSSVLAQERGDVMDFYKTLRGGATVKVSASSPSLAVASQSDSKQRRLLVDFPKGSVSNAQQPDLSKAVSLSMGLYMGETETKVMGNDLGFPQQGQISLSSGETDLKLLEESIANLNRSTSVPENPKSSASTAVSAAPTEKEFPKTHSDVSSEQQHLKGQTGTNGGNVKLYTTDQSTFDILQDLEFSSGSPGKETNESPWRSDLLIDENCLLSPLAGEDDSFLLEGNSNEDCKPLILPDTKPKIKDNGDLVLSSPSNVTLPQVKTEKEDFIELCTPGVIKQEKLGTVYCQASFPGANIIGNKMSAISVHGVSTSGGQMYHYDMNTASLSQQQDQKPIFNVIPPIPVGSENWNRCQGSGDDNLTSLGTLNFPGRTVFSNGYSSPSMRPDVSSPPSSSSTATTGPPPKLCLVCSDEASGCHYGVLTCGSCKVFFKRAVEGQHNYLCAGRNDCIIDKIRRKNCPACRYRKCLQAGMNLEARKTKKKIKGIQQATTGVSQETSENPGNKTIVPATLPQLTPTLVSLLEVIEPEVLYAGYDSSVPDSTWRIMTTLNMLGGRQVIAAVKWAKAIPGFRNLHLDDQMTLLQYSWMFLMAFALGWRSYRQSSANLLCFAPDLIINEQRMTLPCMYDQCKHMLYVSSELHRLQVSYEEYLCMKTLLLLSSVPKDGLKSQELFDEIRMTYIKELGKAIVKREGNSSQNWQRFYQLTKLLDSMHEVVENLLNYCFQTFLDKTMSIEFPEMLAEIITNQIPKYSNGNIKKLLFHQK
As to the kind of experiment: Transrepression activity at GR in PMA-stimulated human A549 cells assessed as inhibition of AP1 response element-induced luciferase reporter gene activity. Format: cell-based.

The next assay has as its target T2, Androgen receptor (Homo sapiens, UniProt P10275).
T2 sequence (P10275 whole entry): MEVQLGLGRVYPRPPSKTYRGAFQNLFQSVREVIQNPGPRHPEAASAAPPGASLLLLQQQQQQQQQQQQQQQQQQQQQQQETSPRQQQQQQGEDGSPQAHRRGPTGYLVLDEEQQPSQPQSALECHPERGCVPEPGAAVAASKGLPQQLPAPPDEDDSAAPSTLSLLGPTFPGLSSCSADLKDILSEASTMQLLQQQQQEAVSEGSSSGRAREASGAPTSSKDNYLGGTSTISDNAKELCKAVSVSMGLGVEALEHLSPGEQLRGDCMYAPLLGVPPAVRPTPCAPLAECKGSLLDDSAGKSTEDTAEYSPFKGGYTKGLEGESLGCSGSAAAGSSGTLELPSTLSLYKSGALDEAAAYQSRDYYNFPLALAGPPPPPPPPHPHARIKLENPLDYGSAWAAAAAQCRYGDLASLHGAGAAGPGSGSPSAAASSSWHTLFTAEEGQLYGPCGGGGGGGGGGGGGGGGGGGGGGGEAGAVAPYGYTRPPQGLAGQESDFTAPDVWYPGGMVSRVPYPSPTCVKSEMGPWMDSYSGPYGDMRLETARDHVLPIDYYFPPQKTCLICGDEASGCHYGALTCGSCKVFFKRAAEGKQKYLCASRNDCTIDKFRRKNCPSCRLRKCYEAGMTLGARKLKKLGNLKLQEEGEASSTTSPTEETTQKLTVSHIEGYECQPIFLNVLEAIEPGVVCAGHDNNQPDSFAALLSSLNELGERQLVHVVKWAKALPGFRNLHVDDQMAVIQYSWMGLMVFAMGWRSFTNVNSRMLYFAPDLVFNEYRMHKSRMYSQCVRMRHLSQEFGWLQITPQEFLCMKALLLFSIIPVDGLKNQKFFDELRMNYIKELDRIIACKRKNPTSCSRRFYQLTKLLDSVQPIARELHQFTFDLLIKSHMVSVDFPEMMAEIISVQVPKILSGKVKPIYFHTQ
Briefly: Displacement of fluorescently labeled ligand from androgen receptor by fluorescence polarization assay.

Another assay has as its target T3, Estrogen receptor (Homo sapiens, UniProt P03372).
T3 sequence (P03372 whole entry): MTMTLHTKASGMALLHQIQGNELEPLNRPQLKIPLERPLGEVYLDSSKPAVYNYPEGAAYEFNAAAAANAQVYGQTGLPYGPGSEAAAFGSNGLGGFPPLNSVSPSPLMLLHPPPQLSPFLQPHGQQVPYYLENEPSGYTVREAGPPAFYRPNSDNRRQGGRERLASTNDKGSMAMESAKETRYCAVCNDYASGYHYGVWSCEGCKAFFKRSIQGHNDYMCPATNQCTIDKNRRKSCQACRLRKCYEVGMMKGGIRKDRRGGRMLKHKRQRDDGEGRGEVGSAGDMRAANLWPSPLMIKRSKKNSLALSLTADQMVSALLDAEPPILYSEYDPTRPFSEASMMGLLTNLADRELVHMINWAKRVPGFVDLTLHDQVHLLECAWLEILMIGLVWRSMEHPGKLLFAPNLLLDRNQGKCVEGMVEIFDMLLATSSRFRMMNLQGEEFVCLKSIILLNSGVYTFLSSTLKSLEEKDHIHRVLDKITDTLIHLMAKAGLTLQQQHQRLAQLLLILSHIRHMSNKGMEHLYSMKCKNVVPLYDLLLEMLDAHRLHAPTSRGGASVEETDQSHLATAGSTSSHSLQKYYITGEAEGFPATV
As to the kind of experiment: Displacement of […] from estrogen receptor alpha by fluorescence polarization assay. In short, it runs like this:
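Fluorescence polarization competition binding: the test compound competes with a fluorescently labelled ligand for binding to the full-length receptor or its ligand-binding domain. IC50 is fitted from the polarization signal with a four-parameter logistic equation. Ki is derived by Cheng–Prusoff, Ki = IC50/(1 + ligand concentration/Kd). Values are means of duplicate experiments.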

Assay [2] has as its target T1, Glucocorticoid receptor. As to the kind of experiment: Displacement of FITC-dexamethasone from human recombinant glucocorticoid receptor alpha by fluorescence polarization assay.

Consider `C[C@@]1(C(=O)Nc2nccs2)CC2c3ccccc3C1c1ccccc12`, for which the EC50 on Glucocorticoid receptor [1] worked out at 115 nM. The Ki came out at 7400 nM on Androgen receptor, 15000 nM on Estrogen receptor and 1.3 nM at Glucocorticoid receptor [2].
The like results for `C[C@@]1(C(=O)Nc2nccs2)CC2(C#N)c3ccccc3C1c1ccccc12` were, in that order, 243 nM, more than 10000 nM, 26300 nM and 0.9 nM.
